From ChEMBL document CHEMBL2385063, “Identification of 2-(2-(1-naphthoyl)-8-fluoro-3,4-dihydro-1H-pyrido[4,3-b]indol-5(2H)-yl)acetic acid (setipiprant/ACT-129968), a potent, selective, and orally bioavailable chemoattractant receptor-homologous molecule expressed on Th2 cells (CRTH2) antagonist” (J Med Chem, 2013)
≈ marks a conversion by molar mass, not a printed value.

How the values were obtained:
[1] = Intrinsic clearance in rat hepatocytes measured per 10^6 cells at 1 uM by LC/MS-MS analysis; assay type: ADME, cell-based, Hepatocyte; details: read-out: CLH
[2] = Solubility of the compound in aqueous buffer at pH 7; assay type: physicochemical
Summary of the method: (§1)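 Compound was stirred in water, 60 mM citrate buffer pH 4 or 70 mM phosphate buffer pH 7 at 300 rpm, 25 °C, for 24 h. The mixture was filtered, and the filtrate concentration was measured by HPLC-UV at 250 nm against a calibration curve.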

[3] = Elimination half life in Sprague-Dawley rat plasma at 1 mM by HR-LC-MS analysis; assay type: ADME, cell-free; details: read-out: beta t1/2
Cytochrome P450 3A4 = Cytochrome P450 3A4 (Homo sapiens, UniProt P08684); assay: Inhibition of CYP3A4 in human liver microsomes assessed as midazolam-1'-hydroxylation by LC-MS/MS analysis; assay type: ADME, Microsome
[4] = Solubility of the compound in aqueous buffer at pH 4; assay type: physicochemical; summary of the method: as §1
[5] = target: T1, Prostaglandin D2 receptor 2 (Homo sapiens, UniProt Q9Y5Y4); assay: Antagonist activity at CRTH2 receptor in human eosinophils assessed as inhibition of PGD2-induced cell shape change incubated for 1 hr prior to PGD2 induction measured after 5 mins by FACS flow cytometric analysis in presence of human plasma; details: in the assay text read “incubated for 10 mins” for “incubated for 1 hr”
T1 sequence (Q9Y5Y4 whole entry): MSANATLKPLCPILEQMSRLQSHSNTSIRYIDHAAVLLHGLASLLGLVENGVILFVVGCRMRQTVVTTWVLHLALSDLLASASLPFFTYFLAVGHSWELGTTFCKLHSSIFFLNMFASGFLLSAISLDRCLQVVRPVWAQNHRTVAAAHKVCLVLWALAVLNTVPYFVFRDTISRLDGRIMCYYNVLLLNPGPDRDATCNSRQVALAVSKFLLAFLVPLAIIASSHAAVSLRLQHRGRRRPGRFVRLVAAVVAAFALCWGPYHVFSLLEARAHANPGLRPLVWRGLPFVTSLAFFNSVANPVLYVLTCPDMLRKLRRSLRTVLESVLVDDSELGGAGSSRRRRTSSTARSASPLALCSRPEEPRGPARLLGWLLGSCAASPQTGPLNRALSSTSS
Summary of the method: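 Polymorphonuclear cells isolated from healthy-donor blood on a Polymorphprep gradient (500g, 30 min), erythrocytes lysed hypotonically. Cells stained 1 h with CD49d-APC, mixed with human plasma, preincubated with antagonist, then stimulated with 15 nM PGD2 for 5 min at 37 °C. Fixed in cold 1% paraformaldehyde. Eosinophils gated by CD49d/SSC; activation read as % cells with raised forward scatter.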

[6] = Intrinsic clearance in human liver microsomes measured per mg of protein at 1 uM by LC/MS-MS analysis; assay type: ADME, Microsome; details: read-out: CLH
[7] = target: T2, Prostaglandin D2 receptor (Homo sapiens, UniProt Q13258); assay: Displacement of [3H]PGD2 from recombinant human prostanoid DP1 receptor expressed in CHO cells after 90 mins by scintillation counting analysis; assay type: cell-based
T2 sequence (Q13258 whole entry): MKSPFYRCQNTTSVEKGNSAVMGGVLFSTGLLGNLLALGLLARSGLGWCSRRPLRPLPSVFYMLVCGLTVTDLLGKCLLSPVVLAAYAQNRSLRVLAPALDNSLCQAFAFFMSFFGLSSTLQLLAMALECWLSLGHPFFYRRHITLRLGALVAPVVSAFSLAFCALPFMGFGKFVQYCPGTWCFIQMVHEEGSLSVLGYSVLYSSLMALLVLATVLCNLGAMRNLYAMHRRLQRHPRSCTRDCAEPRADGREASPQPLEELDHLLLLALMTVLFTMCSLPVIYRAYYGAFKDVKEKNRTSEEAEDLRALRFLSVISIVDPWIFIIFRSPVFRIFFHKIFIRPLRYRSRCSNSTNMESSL
Summary of the method: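 Competitive binding with CHO cells stably expressing high levels of recombinant hDP1, using [3H]PGD2 as ligand; IC50 reported.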

[8] = Protein binding in plasma (unknown origin); assay type: ADME, cell-free; details: read-out: PPB
Cytochrome P450 2C9 = Cytochrome P450 2C9 (Homo sapiens, UniProt P11712); assay: Inhibition of CYP2C9 in human liver microsomes assessed as diclofenac 4'-hydroxylation by LC-MS/MS analysis; assay type: ADME, Microsome
[9] = target: T1, Prostaglandin D2 receptor 2; assay: Displacement of [3H]PGD2 from recombinant human CRTH2 receptor expressed in HEK293 cell membranes after 90 mins by scintillation counting analysis
Summary of the method: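 Membranes from HEK293 cells expressing hCRTH2 (80 μg protein/well) in Tris pH 7.4 buffer with NaCl, EDTA, 0.1% BSA were incubated with 2.5 nM [3H]PGD2 for 90 min at room temperature. Nonspecific binding was defined with 10 μM PGD2. Samples were filtered on PEI-soaked GF/C and read by scintillation counting.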

[10] = Elimination half life in human plasma at 1 mM by HR-LC-MS analysis; assay type: ADME, cell-free; details: read-out: beta t1/2
[11] = Intrinsic clearance in rat liver microsomes measured per mg of protein at 1 uM by LC/MS-MS analysis; assay type: ADME, Microsome; details: read-out: CLH
[12] = target: T3, Prostaglandin G/H synthase 1 (Ovis aries) (UniProt P05979); assay: […] at ovine COX-1 at 10 uM relative to control; design: scale not given: the % may be the effect or the level left
T3 sequence (whole entry): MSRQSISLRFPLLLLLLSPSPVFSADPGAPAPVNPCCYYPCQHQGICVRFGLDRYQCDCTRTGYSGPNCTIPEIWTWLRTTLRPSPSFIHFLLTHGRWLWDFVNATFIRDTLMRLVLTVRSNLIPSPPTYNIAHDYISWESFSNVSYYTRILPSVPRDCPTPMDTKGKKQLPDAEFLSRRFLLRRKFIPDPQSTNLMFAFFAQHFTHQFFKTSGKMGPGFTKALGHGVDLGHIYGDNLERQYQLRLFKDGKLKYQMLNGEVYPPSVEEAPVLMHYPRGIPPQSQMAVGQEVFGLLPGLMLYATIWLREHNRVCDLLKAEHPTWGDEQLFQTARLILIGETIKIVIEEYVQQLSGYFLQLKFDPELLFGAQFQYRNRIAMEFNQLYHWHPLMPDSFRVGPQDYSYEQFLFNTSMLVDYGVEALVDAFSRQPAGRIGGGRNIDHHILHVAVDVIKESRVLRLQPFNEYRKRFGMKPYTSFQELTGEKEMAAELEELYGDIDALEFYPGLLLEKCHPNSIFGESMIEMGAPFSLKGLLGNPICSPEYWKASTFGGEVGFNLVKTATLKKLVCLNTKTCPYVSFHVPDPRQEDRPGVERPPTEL
Summary of the method: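 Ovine COX-1 activity measured with a commercial kit, following the manufacturer's protocol. Compounds were tested in duplicate at 10 μM final concentration. Activity is expressed as inhibition relative to control.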

[13] = Half life in simulated gastric fluid at 2 uM by LC-MS analysis; assay type: physicochemical
Summary of the method: (§2)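 Compounds were incubated in simulated gastric fluid for 1 h or simulated intestinal fluid for 4 h. Unchanged parent was quantified by LC-MS.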

Cytochrome P450 2D6 = Cytochrome P450 2D6 (Homo sapiens, UniProt P10635); assay: Inhibition of CYP2D6 in human liver microsomes assessed as dextromethorphan O-demethylation by LC-MS/MS analysis; assay type: ADME, Microsome
[14] = n-octanol-KH2PO4-Na2HPO4 buffer partition coefficient, log D of the compound at pH 7.4 by shake flask method; assay type: physicochemical
[15] = Half life in simulated intestinal fluid at 2 uM by LC-MS analysis; assay type: physicochemical; summary of the method: as §2

Cytochrome P450 2D6, sequence (P10635 whole entry): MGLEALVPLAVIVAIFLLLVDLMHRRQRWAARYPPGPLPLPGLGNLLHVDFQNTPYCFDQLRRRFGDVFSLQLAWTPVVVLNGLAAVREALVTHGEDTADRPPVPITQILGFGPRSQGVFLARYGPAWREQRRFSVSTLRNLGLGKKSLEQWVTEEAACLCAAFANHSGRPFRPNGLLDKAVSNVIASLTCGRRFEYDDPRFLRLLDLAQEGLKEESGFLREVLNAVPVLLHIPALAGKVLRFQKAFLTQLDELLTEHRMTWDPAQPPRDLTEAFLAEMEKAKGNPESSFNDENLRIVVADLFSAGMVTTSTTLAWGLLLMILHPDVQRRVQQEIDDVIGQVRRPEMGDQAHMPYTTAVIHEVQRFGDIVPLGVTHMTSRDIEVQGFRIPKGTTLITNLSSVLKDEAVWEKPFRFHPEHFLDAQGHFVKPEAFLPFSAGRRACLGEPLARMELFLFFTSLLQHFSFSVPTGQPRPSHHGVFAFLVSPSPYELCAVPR
Cytochrome P450 2C9, sequence (P11712 whole entry): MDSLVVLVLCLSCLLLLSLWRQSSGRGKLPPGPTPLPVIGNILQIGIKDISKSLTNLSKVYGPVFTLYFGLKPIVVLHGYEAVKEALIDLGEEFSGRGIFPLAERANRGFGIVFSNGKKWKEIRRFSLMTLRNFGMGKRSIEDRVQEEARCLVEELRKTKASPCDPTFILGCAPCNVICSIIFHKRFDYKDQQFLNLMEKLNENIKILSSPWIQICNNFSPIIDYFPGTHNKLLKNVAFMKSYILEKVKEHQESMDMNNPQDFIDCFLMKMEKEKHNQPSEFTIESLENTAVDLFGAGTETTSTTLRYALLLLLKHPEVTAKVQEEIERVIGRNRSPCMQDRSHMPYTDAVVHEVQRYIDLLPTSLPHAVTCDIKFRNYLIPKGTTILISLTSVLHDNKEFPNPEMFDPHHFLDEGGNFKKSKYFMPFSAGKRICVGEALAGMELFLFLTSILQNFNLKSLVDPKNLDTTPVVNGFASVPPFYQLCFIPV
Cytochrome P450 3A4, sequence (P08684 whole entry): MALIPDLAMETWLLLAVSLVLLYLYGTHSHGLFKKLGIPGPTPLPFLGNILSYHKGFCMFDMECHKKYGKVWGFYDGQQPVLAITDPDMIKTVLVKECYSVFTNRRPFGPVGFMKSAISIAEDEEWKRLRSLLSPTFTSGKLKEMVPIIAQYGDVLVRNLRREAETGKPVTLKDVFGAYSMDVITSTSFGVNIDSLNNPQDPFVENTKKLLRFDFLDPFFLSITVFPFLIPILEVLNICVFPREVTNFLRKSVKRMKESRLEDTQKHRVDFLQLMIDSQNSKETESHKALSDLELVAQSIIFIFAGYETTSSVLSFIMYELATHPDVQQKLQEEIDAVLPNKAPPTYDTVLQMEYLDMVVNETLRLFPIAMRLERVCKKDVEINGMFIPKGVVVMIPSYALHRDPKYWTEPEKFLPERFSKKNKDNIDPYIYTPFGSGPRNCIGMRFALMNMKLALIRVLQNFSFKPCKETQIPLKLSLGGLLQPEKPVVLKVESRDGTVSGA

| hepatocyte CLint at 1 µM [1] [µL/min/1e6 cells] | solubility [2] [µg/mL] | half-life [3] [h] | IC50 (Cytochrome P450 3A4) [µM] | solubility [4] [µg/mL] | IC50 [5] [µM] | microsomal CLint at 1 µM [6] [µL/min/mg] | IC50 [7] [µM] | fraction unbound [8] | IC50 (Cytochrome P450 2C9) [µM] | IC50 [9] [µM] | half-life [10] [h] | microsomal CLint at 1 µM [11] [µL/min/mg] | Activity [12] [%] | half-life at 2 µM [13] [h] | IC50 (Cytochrome P450 2D6) [µM] | logD [14] | half-life at 2 µM [15] [h] | Compound |
| --- | --- | --- | --- | --- | --- | --- | --- | --- | --- | --- | --- | --- | --- | --- | --- | --- | --- | --- |
| 1.4 | 815 (≈ 2210 µM) | > 4 | > 50 | 180 (≈ 488 µM) | 0.05 | 5 | > 10 | < 0.03 | > 50 | 0.01 | > 4 | 24 | < 30 | > 1 | > 50 | -0.5 | > 4 | O=C(O)Cn1c2c(c3ccccc31)CN(C(=O)c1cccc(Cl)c1)CC2 |
| 1.9 | 1000 (≈ 2590 µM) | > 4 | > 50 | 140 (≈ 362 µM) | 0.06 | < 4 | > 10 | < 0.03 | > 50 | 0.009 | > 4 | < 4 | < 30 | > 1 | > 50 | -0.3 | > 4 | O=C(O)Cn1c2c(c3cc(F)ccc31)CN(C(=O)c1cccc(Cl)c1)CC2 |
